In general, IC50 refers to the concentration that gives 50% inhibition. Higher therefore signals weaker potency in that assay.

Consider one compound from paper PMC7965737 (Bioconjugate chemistry, 2019).

For one experiment, the system named is MCF-10A. Kind of experiment: MTT cytotoxicity assay, MCF-10A. Type of experiment: cell-based, Human. The settings on record: non-cancerous cell line MCF-10A, serum-free media, 48 h. Summed up:
(§1)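 Cells were seeded at 5×10^3 per well in complete medium. The next day the medium was replaced with serum-free medium containing test compound (0–100 μM) or free doxorubicin (positive control), with untreated cells in serum-free medium as negative control, for 48 h at 37 °C, 5% CO2. MTT (5 mg/mL solution) was then added for 2 h. Formazan was dissolved in 4 mM HCl/0.1% NP40/2-propanol (1:1:1) and read at 570 nm. Viability was taken relative to untreated cells, in triplicate, with the experiment repeated once. IC50 came from a nonlinear fit of normalized data against log concentration.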

Another experiment deals with MDA-MB-468. Kind of experiment: MTT cytotoxicity assay, MDA-MB-468. Type of experiment: cell-based, Human. The settings on record: MDA-MB-468 breast cancer cell line, serum-free media, 48 h. Summed up: as §1
A general note: Formazan colour is commonly taken as a measure of viable cells.

SMILES strings stand for the structures. Structures can show the parent of a compound that is named as a salt.

Take `COc1cccc2c1C(=O)c1c(O)c3c(c(O)c1C2=O)C[C@@](O)(C(=O)CO)C[C@@H]3O[C@H]1C[C@H](N)[C@H](O)[C@H](C)O1` [Dox, Doxorubicin hydrochloride]: the figures for the half-inhibitory concentration (IC50) in the experiment with MCF-10A and in the experiment with MDA-MB-468 were 240 nM and 350 nM, respectively.
